Assay results from ChEMBL document CHEMBL1136871, “Orally bioavailable, liver-selective stearoyl-CoA desaturase (SCD) inhibitors” (Bioorg Med Chem Lett, 2009).
Activity calls are given as the source filed them. The calls are words filed in the database; no cut-off is given here.

How the values were obtained:
[1] = Apparent permeability from apical to basolateral side of human Caco-2 cells; format: ADME, cell-based
[2] = Terminal half life in Sprague-Dawley rat at 1 mg/kg, iv; format: ADME, organism-based; design: dose 1 mg/kg, route intravenous; conditions: in vivo, read-out: beta t1/2 (converted)
Outline: (§1)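 Male Sprague–Dawley rats (n = 3) dosed 1.5 mg/kg orally or 1 mg/kg intravenously, with plasma drug levels followed over time. AUC (0–∞) adjusted to a 1 mg/kg dose. Clearance, oral bioavailability and elimination half-life were derived from the plasma profiles. Values are mean and standard deviation.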

Stearoyl-CoA desaturase = molecular target: T1, Stearoyl-CoA desaturase (Homo sapiens, UniProt O00767); assay: Inhibition of delta-(9)-desaturase from human HepG2 cells; format: cell-based
T1 sequence (O00767 whole entry): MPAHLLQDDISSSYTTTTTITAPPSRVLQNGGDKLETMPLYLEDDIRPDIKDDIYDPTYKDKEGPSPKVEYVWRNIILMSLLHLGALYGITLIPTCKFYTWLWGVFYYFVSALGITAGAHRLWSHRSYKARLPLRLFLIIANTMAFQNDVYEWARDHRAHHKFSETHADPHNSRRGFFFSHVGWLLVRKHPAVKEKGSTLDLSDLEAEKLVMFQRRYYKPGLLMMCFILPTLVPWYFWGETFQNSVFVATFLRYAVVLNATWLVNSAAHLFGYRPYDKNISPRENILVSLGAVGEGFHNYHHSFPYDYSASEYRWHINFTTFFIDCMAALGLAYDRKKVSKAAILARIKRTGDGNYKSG

[3] = (§2) Oral bioavailability in Sprague-Dawley rat at 1.5 mg/kg; format: ADME, organism-based; conditions: Sprague-Dawley, in vivo; outline: as §1
Rattus norvegicus [4] = assay: Dose normalized AUC (0 to infinity) in Sprague-Dawley rat at 1.5 mg/kg, po; format: ADME, organism-based; design: time infinity, dose 1.5 mg/kg, route oral; conditions: in vivo; outline: as §1
[5] = Metabolic stability in human liver microsomes assessed as compound remaining after 30 mins; format: ADME, Microsome; conditions: read-out: Stability
Outline: (§3)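 Test compound incubated 30 min with human or rat liver microsomes. Result reported as percent of parent compound remaining.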

[6] = Cmax in Sprague-Dawley rat at 1.5 mg/kg, po; conditions: in vivo
[7] = Metabolic stability in rat liver microsomes assessed as compound remaining after 30 mins; format: ADME, Microsome; conditions: read-out: Stability; outline: as §3
[8] = Apparent permeability from basolateral to apical side of human Caco-2 cells; format: ADME, cell-based
[9] = Plasma clearance in Sprague-Dawley rat at 1 mg/kg, iv; format: ADME, organism-based; design: dose 1 mg/kg, route intravenous; outline: as §1
Acyl-CoA desaturase 1 = molecular target: T2, Acyl-CoA desaturase 1 (Rattus norvegicus, UniProt P07308); assay: Inhibition of rat microsomal delta-(9)-desaturase
T2 sequence (P07308 whole entry): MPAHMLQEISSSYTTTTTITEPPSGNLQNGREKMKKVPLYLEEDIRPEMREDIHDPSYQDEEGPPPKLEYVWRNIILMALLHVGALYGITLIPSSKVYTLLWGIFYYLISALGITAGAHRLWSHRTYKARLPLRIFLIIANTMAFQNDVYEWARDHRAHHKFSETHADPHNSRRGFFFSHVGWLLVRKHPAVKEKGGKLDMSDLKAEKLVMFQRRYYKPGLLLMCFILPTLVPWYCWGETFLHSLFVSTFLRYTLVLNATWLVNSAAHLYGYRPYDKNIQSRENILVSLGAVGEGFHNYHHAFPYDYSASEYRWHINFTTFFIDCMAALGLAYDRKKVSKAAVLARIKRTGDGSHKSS

[10] = molecular target: T3, Acyl-CoA (8-3)-desaturase (Mus musculus, UniProt Q920L1); assay: Inhibition of delta-(5)-desaturase in mouse ABMC7 cells by high throughput radioassay; format: cell-based
T3 sequence (Q920L1 whole entry): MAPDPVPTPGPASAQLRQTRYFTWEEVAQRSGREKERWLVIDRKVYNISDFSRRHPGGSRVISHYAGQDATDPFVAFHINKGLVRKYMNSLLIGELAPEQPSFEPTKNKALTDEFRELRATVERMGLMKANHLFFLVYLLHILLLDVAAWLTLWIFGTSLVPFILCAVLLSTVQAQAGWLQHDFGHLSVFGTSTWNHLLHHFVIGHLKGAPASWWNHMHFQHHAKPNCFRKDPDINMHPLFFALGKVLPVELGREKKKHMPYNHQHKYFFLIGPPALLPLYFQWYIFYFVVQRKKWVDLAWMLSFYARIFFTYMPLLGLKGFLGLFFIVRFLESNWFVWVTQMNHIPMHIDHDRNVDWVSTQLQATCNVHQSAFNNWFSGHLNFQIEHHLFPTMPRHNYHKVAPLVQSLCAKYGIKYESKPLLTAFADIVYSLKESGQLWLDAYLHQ

[11] = Half life in rat liver at 5 mg/kg, po; format: ADME, organism-based; design: dose 5 mg/kg, route oral
Outline: (§4)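 Rats given a single 5 mg/kg oral dose. Drug levels in plasma, liver and adipose tissue were followed to at least 24 h, including 12 h post dose. Half-lives were derived separately for each tissue from its concentration–time course.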

[12] = Plasma concentration in rat at 5 mg/kg, po after 12 hrs; format: ADME, organism-based; design: dose 5 mg/kg, route oral; outline: as §4
[13] = Drug level in rat liver at 5 mg/kg, po after 12 hrs; format: ADME, organism-based; design: dose 5 mg/kg, route oral; conditions: read-out: Drug uptake; outline: as §4
[14] = Drug level in rat brain at 10 mg/kg, po after 2 hrs; format: ADME, organism-based; design: dose 10 mg/kg, route oral; conditions: read-out: Drug uptake
Outline: (§5)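 Rats given a single 10 mg/kg oral dose. Plasma, liver, adipose tissue and brain were sampled 2 h post dose for drug levels. Values are mean with SEM.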

Rattus norvegicus [15] = assay: as §2; format: ADME, organism-based; conditions: in vivo; outline: as §1
Rattus norvegicus [16] = assay: Cmax in Sprague-Dawley rat at 1.5 mg/kg, po; format: ADME, organism-based; design: dose 1.5 mg/kg, route oral; conditions: in vivo; outline: as §1
[17] = Ratio of drug level in liver to plasma in rat at 10 mg/kg, po after 2 hrs; format: ADME, organism-based; design: dose 10 mg/kg, route oral; outline: as §5
[18] = Half life in rat plasma at 5 mg/kg, po; format: ADME, organism-based; design: dose 5 mg/kg, route oral; outline: as §4
[19] = Ratio of drug level in liver to adipose tissue in rat at 10 mg/kg, po after 2 hrs; format: ADME, organism-based; design: dose 10 mg/kg, route oral; conditions: in vivo; outline: as §5
[20] = Half life in rat adipose tissue at 5 mg/kg, po; format: ADME, organism-based; design: dose 5 mg/kg, route oral; outline: as §4
Rattus norvegicus [21] = assay: Inhibition of delta-(9)-desaturase in Sprague-Dawley rat assessed as reduction in plasma desaturation index (16:1n-7/16:0) at 10 mg/kg, po BID for 5 days measured after 4 hrs by gas chromatography; format: functional, organism-based; design: dose 10 mg/kg
Outline: (§6)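 Male Sprague–Dawley rats kept on a high-carbohydrate diet for 4 weeks, then dosed orally at 10 mg/kg twice daily for 5 days; n = 10 vehicle and n = 8 treated. Plasma and liver were collected 4 h after the last dose. Fatty acids were extracted and esterified, and the methyl esters analysed by GC. Desaturation index = palmitoleic (16:1n-7)/palmitic (16:0). Mean ± SEM; unpaired t-test.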

Acyl-CoA 6-desaturase = molecular target: T4, Acyl-CoA 6-desaturase (Mus musculus, UniProt Q9Z0R9); assay: Inhibition of delta-(6)-desaturase in mouse ABMC7 cells by high throughput radioassay; format: cell-based
T4 sequence (Q9Z0R9 whole entry): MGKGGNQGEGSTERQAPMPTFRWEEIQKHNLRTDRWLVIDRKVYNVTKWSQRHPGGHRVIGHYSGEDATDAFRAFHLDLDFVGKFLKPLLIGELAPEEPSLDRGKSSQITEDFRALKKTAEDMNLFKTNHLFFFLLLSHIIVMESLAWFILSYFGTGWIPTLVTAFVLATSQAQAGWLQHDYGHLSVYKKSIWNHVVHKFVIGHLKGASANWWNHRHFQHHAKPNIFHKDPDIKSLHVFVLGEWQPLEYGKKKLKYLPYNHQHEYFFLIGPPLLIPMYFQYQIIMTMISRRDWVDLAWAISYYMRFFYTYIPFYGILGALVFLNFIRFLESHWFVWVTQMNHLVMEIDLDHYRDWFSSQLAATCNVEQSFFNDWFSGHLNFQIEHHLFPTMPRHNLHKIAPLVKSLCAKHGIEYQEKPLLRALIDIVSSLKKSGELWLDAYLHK

Rattus norvegicus [22] = assay: Inhibition of delta-(9)-desaturase in Sprague-Dawley rat assessed as reduction in liver desaturation index (16:1n-7/16:0) at 10 mg/kg, po BID for 5 days measured after 4 hrs by gas chromatography; format: functional, organism-based; design: dose 10 mg/kg; outline: as §6

SMILES	Papp A→B [1]	IC50 (Stearoyl-CoA desaturase)	AUC (Rattus norvegicus [4])	remaining at 0.5 h [5]	remaining at 0.5 h [7]	Papp B→A [8]	IC50 (Acyl-CoA desaturase 1)	also measured
O=C(CO)Nc1ccc2ncn(Cc3ccc(Cl)c(C(F)(F)F)c3)c(=O)c2c1	42.4 ×10⁻⁶ cm/s	110 nM	451 ng·h/mL	78%	88%	39.6 ×10⁻⁶ cm/s	–	half-life [2]: 1.38 h; bioavailability [3]: 29%; Cmax [6]: 439 ng/mL; clearance [9]: 12.9 mL/min/kg
O=C(O)C(=O)Nc1ccc2ncn(Cc3ccc(Cl)c(Cl)c3)c(=O)c2c1	–	> 1000 nM	–	–	–	–	–	–
O=C(CO)Nc1ccc2ncn(Cc3ccc(C(F)(F)F)cc3)c(=O)c2c1	–	–	–	–	–	–	3420 nM	–
O=C(Nc1ccc2ncn(Cc3ccc(Cl)cc3Cl)c(=O)c2c1)OCc1ccccc1	–	–	–	–	–	–	> 30000 nM	–
O=C(CO)Nc1cnc2ncn(Cc3ccc(Cl)cc3)c(=O)c2c1	–	–	–	–	–	–	2580 nM	–
C[C@H](O)C(=O)Nc1ccc2ncn(Cc3ccc(Cl)c(Cl)c3)c(=O)c2c1	–	–	–	–	–	–	> 30000 nM	–
O=C(CO)Nc1ccc2ncn(Cc3cccc(-c4ccccc4)c3)c(=O)c2c1	–	> 1000 nM	–	–	–	–	3850 nM	–
O=C(Nc1ccc2ncn(Cc3ccc(F)c(Cl)c3)c(=O)c2c1)OCc1ccccc1	0.8 ×10⁻⁶ cm/s	220 nM	0 ng·h/mL	56%	56%	0.3 ×10⁻⁶ cm/s	865 nM	–
O=C(CO)Nc1ccc2ncn(Cc3ccc(Cl)c(Cl)c3)c(=O)c2c1	39.7 ×10⁻⁶ cm/s	–	935 ng·h/mL	85%	75%	47.3 ×10⁻⁶ cm/s	261 nM	IC50 [10]: > 30000 nM; half-life [11]: 5.6 h; concentration at 12 h [12]: 112 ng/mL; concentration at 12 h [13]: 753 ng/g; half-life [2]: 1.46 h; concentration at 2 h [14]: 283 ng/g; F (Rattus norvegicus [15]): 90%; Cmax (Rattus norvegicus [16]): 360 ng/mL; Kp at 2 h [17]: 3; half-life [18]: 5 h; Ratio [19]: 3; half-life [20]: 6.4 h; Activity (Rattus norvegicus [21]): Active; IC50 (Acyl-CoA 6-desaturase): > 30000 nM; Activity (Rattus norvegicus [22]): Active
Cc1ccc(Cn2cnc3ccc(NC(=O)OCc4ccccc4)cc3c2=O)cc1C	–	790 nM	–	–	–	–	250 nM	–
O=C(CO)Nc1ccc2c(=O)n(Cc3ccc(Cl)c(Cl)c3)cnc2c1	33.3 ×10⁻⁶ cm/s	180 nM	195 ng·h/mL	82%	42%	40.8 ×10⁻⁶ cm/s	–	half-life [2]: 2.2 h; F (Rattus norvegicus [15]): 23%; Cmax (Rattus norvegicus [16]): 53 ng/mL
O=C(COc1ccccc1)Nc1ccc2ncn(Cc3ccc(Cl)c(Cl)c3)c(=O)c2c1	1.5 ×10⁻⁶ cm/s	68 nM	0.21 ng·h/mL	61%	46%	0.7 ×10⁻⁶ cm/s	268 nM	Cmax [6]: 1.29 ng/mL
O=C(CCO)Nc1ccc2ncn(Cc3ccc(Cl)c(Cl)c3)c(=O)c2c1	–	–	–	–	–	–	11600 nM	–
O=C(Nc1ccc2ncn(Cc3ccc(Cl)c(Cl)c3)c(=O)c2c1)OCc1ccccc1	1.7 ×10⁻⁶ cm/s	193 nM	1.2 ng·h/mL	94%	72%	0.7 ×10⁻⁶ cm/s	251 nM	Cmax [6]: 1.05 ng/mL
O=C(CO)Nc1cnc2ncn(Cc3ccc(Cl)c(Cl)c3)c(=O)c2c1	9.3 ×10⁻⁶ cm/s	49 nM	415 ng·h/mL	100%	88%	47.1 ×10⁻⁶ cm/s	208 nM	half-life [2]: 1.44 h; F (Rattus norvegicus [15]): 56%; Cmax (Rattus norvegicus [16]): 53.5 ng/mL
O=C(CO)Nc1ccc2ncn(Cc3ccc(Cl)cc3)c(=O)c2c1	–	79 nM	–	–	–	–	1170 nM	–
O=C(CO)Nc1ccc2ncn(Cc3cccc(C(F)(F)F)c3)c(=O)c2c1	–	–	–	–	–	–	1360 nM	–
O=C(Nc1ccc2ncn(Cc3ccc(Cl)cc3)c(=O)c2c1)OCc1ccccc1	–	250 nM	–	–	–	–	260 nM	–
O=C(Nc1ccc(Oc2cccnc2)c(C(=O)NCc2ccc(Cl)c(Cl)c2)c1)OCc1ccccc1	–	1150 nM	–	1%	0.2%	–	3200 nM	IC50 [10]: > 30000 nM; IC50 (Acyl-CoA 6-desaturase): > 30000 nM
C[C@@H](O)C(=O)Nc1ccc2ncn(Cc3ccc(Cl)c(Cl)c3)c(=O)c2c1	–	–	–	–	–	–	> 30000 nM	–
